This note sets out measurements from ChEMBL document CHEMBL1127645, “Synthesis, structure-activity relationships, and pharmacological evaluation of a series of fluorinated 3-benzyl-5-indolecarboxamides: identification of 4-[[5-[((2R)-2-methyl-4,4,4-trifluorobutyl)carbamoyl]-1-methyl indol- 3-yl]methyl]-3-methoxy-N-[(2-methylphenyl)sulfonyl]benzamide, a potent, …” (J Med Chem, 1994).

Series [1] in a line: Compound was evaluated for the oral bioavailability in rat. The conditions noted are these: in vivo, read-out: Bioavailabiility. The class given is ADME, organism-based.
Series [2] in a line: Compound was evaluated for the oral bioavailability in dog. The class given is ADME, organism-based, Canis lupus familiaris. To be noted: in vivo, read-out: Bioavailabiility.
The target in series [3] is Muscarinic acetylcholine receptor (Homo sapiens) (UniProt P20309+P08173+P11229+P08172+P08912). In words: Compound was evaluated for the selectivity of Muscarinic receptors isolated from guinea pig ileum by displacing acetylcholine. The class given is tissue-based. The conditions noted are these: Cavia porcellus, target entry is the homologue from another species. The method in brief: (§1)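 Isolated-tissue functional selectivity screen, run at a single standard concentration of 10 μM, recording any change in the response to the receptor agonist.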

The target of series [4] is Histamine H1 receptor (Cavia porcellus) (UniProt P31389). As to the kind of experiment: Compound was evaluated for the selectivity of Histaminergic 1 receptor isolated from guinea pig ileum by displacing histamine. The series is classed as tissue-based. In outline:
as §1

Series [5] addresses T1, Cysteinyl leukotriene receptor 1 (Cavia porcellus) (UniProt Q2NNR5).
T1 sequence (whole entry): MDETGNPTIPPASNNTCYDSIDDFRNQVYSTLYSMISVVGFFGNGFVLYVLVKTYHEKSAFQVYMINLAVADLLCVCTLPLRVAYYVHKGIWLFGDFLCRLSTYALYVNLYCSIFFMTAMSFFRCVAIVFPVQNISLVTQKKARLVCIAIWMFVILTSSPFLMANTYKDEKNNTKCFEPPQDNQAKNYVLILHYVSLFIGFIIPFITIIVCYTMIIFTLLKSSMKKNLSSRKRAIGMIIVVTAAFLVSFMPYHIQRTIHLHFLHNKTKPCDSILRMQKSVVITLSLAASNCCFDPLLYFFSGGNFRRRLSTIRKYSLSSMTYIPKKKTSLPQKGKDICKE
As to the kind of experiment: Effective dose for the inhibition of percent protection from LTD4-induced dyspnea in a conscious guinea pig administered through oral route. The class given is functional. In outline: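 Conscious guinea pig dyspnea model with LTD4 challenge; percent protection from dyspnea plotted against dose (oral or intravenous). ED50 obtained by regression using at least three doses from the linear portion of the dose-response curve; SEM for percent protection was generally ≤25% at each dose.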

Series [6] deals with Prostaglandin E2 receptor EP2 subtype (Homo sapiens) (UniProt P43116). In words: Compound was evaluated for the selectivity of Prostaglandin 2 receptors isolated from guinea pig ileum by displacing PGE-2. The conditions noted are these: Cavia porcellus; Trachea; in the assay text read “guinea pig trachea” for “guinea pig ileum”; target entry is the homologue from another species. The series is classed as tissue-based. The method in brief: as §1
Chain of Prostaglandin E2 receptor EP2 subtype (Homo sapiens) (P43116 whole entry): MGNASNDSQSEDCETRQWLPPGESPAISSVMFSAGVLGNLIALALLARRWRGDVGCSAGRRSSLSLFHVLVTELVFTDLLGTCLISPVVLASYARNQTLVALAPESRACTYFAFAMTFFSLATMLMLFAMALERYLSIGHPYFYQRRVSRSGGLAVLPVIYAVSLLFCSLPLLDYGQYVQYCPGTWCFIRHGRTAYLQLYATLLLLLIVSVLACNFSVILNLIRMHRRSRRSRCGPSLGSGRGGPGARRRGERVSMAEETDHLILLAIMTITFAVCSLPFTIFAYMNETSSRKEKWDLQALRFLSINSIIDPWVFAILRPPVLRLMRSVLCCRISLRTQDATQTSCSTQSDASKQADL

Series [7] addresses T2, Cysteinyl leukotriene receptor 1 (Cavia porcellus, UniProt Q2NNR5).
T2 sequence (Q2NNR5 whole entry): T1 sequence (whole entry)
As to the kind of experiment: Inhibition constant for displacement of [3H]LTD4 on guinea pig lung parenchymal membranes. The series is classed as tissue-based, Lung parenchyma. In outline:
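Guinea pig lung parenchymal membranes; competitive displacement of [3H]LTD4. Ki taken as mean of two experiments, each run in duplicate on separate membrane batches.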
A general note: Loss of bound radioactivity is the signal in a displacement assay; it reports binding, not function.

Series [8] is described as follows: Bioavailability in guinea pig. The series is classed as ADME, organism-based, Cavia porcellus. To be noted: in vivo.
Series [9] addresses T3, Prostaglandin E2 receptor EP1 subtype (Homo sapiens) (UniProt P34995).
T3 sequence (whole entry): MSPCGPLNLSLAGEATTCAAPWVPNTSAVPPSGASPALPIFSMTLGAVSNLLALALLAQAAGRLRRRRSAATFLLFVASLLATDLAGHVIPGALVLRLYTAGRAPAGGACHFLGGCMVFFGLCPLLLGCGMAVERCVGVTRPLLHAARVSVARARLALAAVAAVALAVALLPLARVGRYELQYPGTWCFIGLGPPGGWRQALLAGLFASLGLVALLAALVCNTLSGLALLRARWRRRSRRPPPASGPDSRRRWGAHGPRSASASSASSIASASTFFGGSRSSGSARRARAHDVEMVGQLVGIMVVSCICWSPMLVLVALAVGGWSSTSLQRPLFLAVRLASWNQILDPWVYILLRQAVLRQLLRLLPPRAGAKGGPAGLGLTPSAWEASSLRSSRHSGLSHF
In words: Compound was evaluated for the selectivity of Prostaglandin 1 receptors isolated from guinea pig ileum by displacing PGE-2. To be noted: Cavia porcellus, target entry is the homologue from another species.

Series [10] has as its target T4, Thromboxane A2 receptor (Rattus norvegicus) (UniProt P34978).
T4 sequence (whole entry): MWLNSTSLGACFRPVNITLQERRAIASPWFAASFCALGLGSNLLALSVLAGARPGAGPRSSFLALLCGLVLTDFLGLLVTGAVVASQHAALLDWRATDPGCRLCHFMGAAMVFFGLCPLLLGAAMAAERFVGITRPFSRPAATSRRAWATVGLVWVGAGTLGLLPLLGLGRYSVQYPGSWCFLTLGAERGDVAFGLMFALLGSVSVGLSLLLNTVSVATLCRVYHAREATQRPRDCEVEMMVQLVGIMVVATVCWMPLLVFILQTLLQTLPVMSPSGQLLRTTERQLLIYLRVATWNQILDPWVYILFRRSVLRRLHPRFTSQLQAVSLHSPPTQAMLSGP
As to the kind of experiment: Compound was evaluated for the selectivity of Thromboxane 1 receptors isolated from rat aorta by displacing U-46,619. The class given is functional, tissue-based. In outline:
as §1

In series [11] the target is Alpha-2 adrenergic receptor (Mus musculus) (UniProt P30545+Q01338+Q01337). As to the kind of experiment: Compound was evaluated for the selectivity of alpha 2 adrenergic receptors isolated from mouse vas deferens by displacing clonidine. The class given is functional, tissue-based. The method in brief:
as §1

The target of series [12] is T1, Cysteinyl leukotriene receptor 1 (Cavia porcellus). In words: Binding constant in guinea pig tracheal spirals with LTE4. The conditions noted are these: Trachea. The class given is tissue-based. The method in brief:
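Guinea pig tracheal spirals contracted with LTE4 as agonist. Antagonist KB derived from concentration-response curves and reported as -log(KB) (pKB); n = number of concentration-response curves.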

Series [13] is described as follows: Compound was evaluated for the clearance in dog. To be noted: in vivo. The series is classed as ADME, organism-based, Canis lupus familiaris.
A short description of series [14]: ED50 (p.o.) / ED50 (i.v.) ratio of the compound. The series is classed as functional. In outline:
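Ratio of oral ED50 to intravenous ED50 from the conscious guinea pig LTD4-induced dyspnea model, used as an index of oral bioavailability.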

A short description of series [15]: Clearance in guinea pig. The series is classed as ADME, organism-based, Cavia porcellus. To be noted: in vivo.
Series [16] is described as follows: Compound was evaluated for clearance in rat. The series is classed as ADME, organism-based. To be noted: in vivo.
For series [17], the system named is Cysteinyl leukotriene receptor (Cavia porcellus). In words: Inhibition of percent protection from LTD4-induced dyspnea in a conscious guinea pig administered intravenously.
For series [18], the target named is Beta-1 adrenergic receptor (Cavia porcellus) (UniProt B0FL73). In words: Compound was evaluated for the selectivity of Beta 1 adrenergic receptors isolated from guinea pig right atrium by displacing isoproterenol. The class given is functional, tissue-based. To be noted: Cardiac atrium. In outline: as §1
Chain of Beta-1 adrenergic receptor (Cavia porcellus) (B0FL73 1-467): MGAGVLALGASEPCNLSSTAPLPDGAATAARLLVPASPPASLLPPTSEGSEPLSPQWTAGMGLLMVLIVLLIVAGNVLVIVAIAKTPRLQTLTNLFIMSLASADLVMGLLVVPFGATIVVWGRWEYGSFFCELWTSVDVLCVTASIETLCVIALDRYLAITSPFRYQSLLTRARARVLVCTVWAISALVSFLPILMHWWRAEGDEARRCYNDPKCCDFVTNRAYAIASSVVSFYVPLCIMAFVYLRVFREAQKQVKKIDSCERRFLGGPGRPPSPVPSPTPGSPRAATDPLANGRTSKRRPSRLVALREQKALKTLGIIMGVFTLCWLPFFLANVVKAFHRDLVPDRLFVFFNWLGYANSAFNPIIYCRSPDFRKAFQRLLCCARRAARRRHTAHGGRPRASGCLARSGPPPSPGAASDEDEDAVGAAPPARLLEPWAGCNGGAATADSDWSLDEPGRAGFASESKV
The next series relates to Cavia porcellus. As to the kind of experiment: Percent inhibition of protection from LTD4-induced dyspnea in a conscious guinea pig administered through oral route at a dose of 3 umol/kg. The series is classed as functional.

Chain of Histamine H1 receptor (Cavia porcellus) (P31389 whole entry): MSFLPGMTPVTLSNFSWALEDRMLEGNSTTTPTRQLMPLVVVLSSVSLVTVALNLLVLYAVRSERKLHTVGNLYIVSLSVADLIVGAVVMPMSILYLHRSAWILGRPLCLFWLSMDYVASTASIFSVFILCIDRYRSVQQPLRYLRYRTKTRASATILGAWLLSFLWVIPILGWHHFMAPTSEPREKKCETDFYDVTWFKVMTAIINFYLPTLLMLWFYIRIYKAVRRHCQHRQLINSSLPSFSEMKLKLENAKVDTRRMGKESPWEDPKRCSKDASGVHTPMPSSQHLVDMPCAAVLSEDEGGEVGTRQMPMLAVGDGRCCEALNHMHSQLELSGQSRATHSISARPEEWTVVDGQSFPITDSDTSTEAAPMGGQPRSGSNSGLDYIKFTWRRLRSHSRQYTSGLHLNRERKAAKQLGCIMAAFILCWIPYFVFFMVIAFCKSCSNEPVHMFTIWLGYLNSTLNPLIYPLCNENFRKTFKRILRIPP

Turning to `COc1cc(C(=O)NS(=O)(=O)c2ccccc2C)ccc1Cc1cn(C)c2ccc(C(=O)NC[C@H](C)CC(F)(F)F)cc12`, the bioavailability in series [1] turned out to be 33%; in [2], 38%; in series [8], 15%. In addition, the pKB (as a rule, −log10 of the KB, conventionally taken in molar units) in series [3] was < 5; in series [4] it was < 5; in series [6], < 5; in series [9] it was 5.23; in series [10], < 5; in [11] it was < 5. The pKB was 10.1 in series [12] and < 5 in series [18]. For the same compound, the ED50 – broadly, the dose that gives a 50% effect, or the effect in half of the subjects – in [5] was found to be 1.14 µmol/kg; in [17], 0.022 µmol/kg. Moreover, the affinity in [7] corresponds to a Ki of 420 pM. Also, the clearance (commonly the rate of elimination divided by the concentration) in series [13] is 5.17 mL/min/kg; in series [15], 14.2 mL/min/kg; in series [16] it was 1.17 mL/min/kg. The Ratio in series [14] turned out to be 52.
Consider `COc1cc(C(=O)NS(=O)(=O)c2ccccc2C)ccc1Cc1cn(C)c2ccc(C(=O)NCCC(C(F)(F)F)C(F)(F)F)cc12`, for which the Ki (as a rule, the equilibrium dissociation constant of an inhibitor or competing ligand from its target) in series [7] came to 1200 pM. Besides, the inhibition in vivo (as a rule, the drop in the measured response relative to a control, in per cent) at 3 µmol/kg in the series on Cavia porcellus stood at 19%. Further, the pKB in [12] is 9.3.
